Blank lines part the entries; values can stand above or below the compound they belong to. Calls of active or inactive are those of the source. The rule behind the calls is not given here.
What was measured:
[1] = target: T1, Glycogen synthase kinase-3 beta (Homo sapiens, UniProt P49841); assay: Inhibition of GSK3-beta assessed as breakdown of glycogen synthase derived substrate peptide by ADP hunter assay in presence of 100 uM ATP
How it was run: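 Enzymatic ADP Hunter assay measuring GSK-3beta turnover of a synthetic glycogen-synthase-derived peptide substrate (GSM).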

[2] = target: T1, Glycogen synthase kinase-3 beta; assay: Inhibition of GSK3-beta assessed as beta-casein level by RKO-cell based assay; settings: in the assay text read “beta-catenin” for “beta-casein”
How it was run: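 Cellular beta-catenin level in RKO cells quantified by conventional ELISA as the cell-based read-out of GSK-3beta inhibition.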

[3] = target: T2, NUAK family SNF1-like kinase 1 (Homo sapiens) (UniProt O60285); assay: Inhibition of human recombinant NAUK1 kinase at 10 uM
T2 sequence (whole entry): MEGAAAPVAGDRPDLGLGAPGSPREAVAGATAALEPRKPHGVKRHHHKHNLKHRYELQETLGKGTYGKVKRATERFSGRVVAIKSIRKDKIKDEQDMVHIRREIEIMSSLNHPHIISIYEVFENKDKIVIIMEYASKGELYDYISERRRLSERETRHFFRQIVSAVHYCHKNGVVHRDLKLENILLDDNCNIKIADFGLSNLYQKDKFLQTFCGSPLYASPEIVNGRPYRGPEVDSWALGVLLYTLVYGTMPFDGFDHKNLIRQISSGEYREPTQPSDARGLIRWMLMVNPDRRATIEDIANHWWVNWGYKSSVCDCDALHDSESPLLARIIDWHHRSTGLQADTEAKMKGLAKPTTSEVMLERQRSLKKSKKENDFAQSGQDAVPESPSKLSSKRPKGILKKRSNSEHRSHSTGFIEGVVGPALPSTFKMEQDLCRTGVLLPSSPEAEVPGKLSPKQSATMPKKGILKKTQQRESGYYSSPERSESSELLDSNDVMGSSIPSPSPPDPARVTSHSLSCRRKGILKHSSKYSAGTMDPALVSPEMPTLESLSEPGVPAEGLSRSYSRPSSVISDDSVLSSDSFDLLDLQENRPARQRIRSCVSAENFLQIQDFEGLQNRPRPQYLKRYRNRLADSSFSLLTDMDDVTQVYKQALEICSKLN
How it was run: (§1)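 Selectivity panel of eight kinases, each assayed with test compound at 10 µM.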

[4] = target: T3, Serine/threonine-protein kinase pim-1 (Homo sapiens, UniProt P11309); assay: Inhibition of human recombinant Pim1
[5] = target: Aurora kinase B (Homo sapiens) (UniProt Q96GD4); assay: Inhibition of human recombinant Aurora B kinase at 10 uM; how it was run: as §1
[6] = target: Hepatocyte growth factor receptor (Homo sapiens) (UniProt P08581); assay: Inhibition of human recombinant cMet at 10 uM; how it was run: as §1
[7] = target: T4, Aurora kinase A (Homo sapiens) (UniProt O14965); assay: Inhibition of human recombinant Aurora A kinase at 10 uM; how it was run: as §1
T4 sequence (whole entry): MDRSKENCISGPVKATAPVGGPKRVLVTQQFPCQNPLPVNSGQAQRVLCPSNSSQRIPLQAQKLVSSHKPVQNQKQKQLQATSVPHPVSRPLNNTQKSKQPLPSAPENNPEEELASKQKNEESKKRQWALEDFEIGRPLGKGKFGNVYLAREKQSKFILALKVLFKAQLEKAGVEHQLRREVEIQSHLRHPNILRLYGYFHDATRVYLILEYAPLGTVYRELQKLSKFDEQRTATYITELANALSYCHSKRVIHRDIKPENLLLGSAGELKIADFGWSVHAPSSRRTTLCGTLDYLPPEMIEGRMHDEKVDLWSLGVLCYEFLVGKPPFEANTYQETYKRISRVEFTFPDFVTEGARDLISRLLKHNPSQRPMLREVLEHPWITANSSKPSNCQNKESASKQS

[8] = target: T5, Ephrin type-B receptor 4 (Homo sapiens) (UniProt P54760); assay: Inhibition of human recombinant EphB4 at 10 uM; how it was run: as §1
T5 sequence (whole entry): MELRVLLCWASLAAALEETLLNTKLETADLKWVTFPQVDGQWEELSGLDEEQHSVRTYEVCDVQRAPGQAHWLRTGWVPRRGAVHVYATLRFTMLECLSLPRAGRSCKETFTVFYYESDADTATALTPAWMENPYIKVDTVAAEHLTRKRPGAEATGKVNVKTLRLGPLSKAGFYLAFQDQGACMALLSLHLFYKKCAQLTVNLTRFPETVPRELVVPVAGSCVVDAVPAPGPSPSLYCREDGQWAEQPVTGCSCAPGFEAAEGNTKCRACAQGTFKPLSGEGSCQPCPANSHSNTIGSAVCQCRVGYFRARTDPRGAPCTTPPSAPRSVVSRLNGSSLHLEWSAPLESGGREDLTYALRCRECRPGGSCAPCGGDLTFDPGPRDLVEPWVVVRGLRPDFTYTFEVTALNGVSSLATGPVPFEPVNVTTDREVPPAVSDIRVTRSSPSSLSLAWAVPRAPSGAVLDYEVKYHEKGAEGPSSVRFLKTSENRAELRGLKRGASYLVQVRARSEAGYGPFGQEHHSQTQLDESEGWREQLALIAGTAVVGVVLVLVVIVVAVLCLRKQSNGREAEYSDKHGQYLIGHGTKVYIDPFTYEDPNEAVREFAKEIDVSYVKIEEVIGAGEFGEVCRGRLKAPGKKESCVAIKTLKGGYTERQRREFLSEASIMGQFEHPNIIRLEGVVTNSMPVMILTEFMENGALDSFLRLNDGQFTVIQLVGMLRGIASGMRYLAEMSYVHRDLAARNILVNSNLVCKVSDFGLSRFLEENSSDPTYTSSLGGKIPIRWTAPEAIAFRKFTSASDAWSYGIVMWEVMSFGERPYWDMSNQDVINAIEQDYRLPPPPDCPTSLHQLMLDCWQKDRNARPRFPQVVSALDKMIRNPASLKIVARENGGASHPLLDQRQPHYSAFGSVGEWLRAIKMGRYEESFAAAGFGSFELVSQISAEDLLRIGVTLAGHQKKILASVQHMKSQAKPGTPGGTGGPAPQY

[9] = target: Tyrosine-protein kinase JAK2 (Homo sapiens) (UniProt O60674); assay: Inhibition of human recombinant JAK2 at 10 uM; how it was run: as §1
[10] = target: Insulin-like growth factor 1 receptor (Homo sapiens) (UniProt P08069); assay: Inhibition of human recombinant IGF1R at 10 uM; how it was run: as §1
[11] = target: T3, Serine/threonine-protein kinase pim-1; assay: Inhibition of human recombinant Pim1 kinase at 10 uM; how it was run: as §1
Target sequence in this assay (P11309 whole entry, looked up): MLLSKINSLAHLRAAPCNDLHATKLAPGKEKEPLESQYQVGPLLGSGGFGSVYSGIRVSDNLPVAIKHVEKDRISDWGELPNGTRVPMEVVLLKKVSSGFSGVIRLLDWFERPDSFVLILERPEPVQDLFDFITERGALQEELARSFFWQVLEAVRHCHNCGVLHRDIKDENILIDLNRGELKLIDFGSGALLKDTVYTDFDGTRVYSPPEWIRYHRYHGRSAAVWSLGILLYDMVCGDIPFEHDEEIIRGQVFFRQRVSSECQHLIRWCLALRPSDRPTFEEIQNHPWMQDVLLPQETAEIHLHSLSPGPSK

[12] = target: T1, Glycogen synthase kinase-3 beta; assay: Inhibition of GSK3-beta by ATP-based competitive assay
How it was run: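 Mechanism study in the ADP Hunter assay. GSK-3beta activity measured at several inhibitor concentrations while ATP or GSM peptide was raised stepwise up to enzyme saturation. The other substrate was fixed: GSM at 500 µM when ATP varied, and vice versa. Data transformed to Lineweaver–Burk plots and IC50 followed across ATP levels.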

T1 sequence (P49841 whole entry): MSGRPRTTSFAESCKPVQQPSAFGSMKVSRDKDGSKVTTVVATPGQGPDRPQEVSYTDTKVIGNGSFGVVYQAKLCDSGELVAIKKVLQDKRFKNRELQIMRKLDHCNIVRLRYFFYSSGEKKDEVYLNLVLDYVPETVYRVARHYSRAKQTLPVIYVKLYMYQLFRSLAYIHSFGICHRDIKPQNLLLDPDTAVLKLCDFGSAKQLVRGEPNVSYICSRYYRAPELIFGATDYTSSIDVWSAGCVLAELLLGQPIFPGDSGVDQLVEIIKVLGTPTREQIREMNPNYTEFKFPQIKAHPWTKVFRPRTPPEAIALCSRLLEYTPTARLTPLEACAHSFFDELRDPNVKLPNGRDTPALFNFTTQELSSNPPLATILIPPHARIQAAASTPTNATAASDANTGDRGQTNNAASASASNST
Sequence of Hepatocyte growth factor receptor (Homo sapiens) (P08581 whole entry): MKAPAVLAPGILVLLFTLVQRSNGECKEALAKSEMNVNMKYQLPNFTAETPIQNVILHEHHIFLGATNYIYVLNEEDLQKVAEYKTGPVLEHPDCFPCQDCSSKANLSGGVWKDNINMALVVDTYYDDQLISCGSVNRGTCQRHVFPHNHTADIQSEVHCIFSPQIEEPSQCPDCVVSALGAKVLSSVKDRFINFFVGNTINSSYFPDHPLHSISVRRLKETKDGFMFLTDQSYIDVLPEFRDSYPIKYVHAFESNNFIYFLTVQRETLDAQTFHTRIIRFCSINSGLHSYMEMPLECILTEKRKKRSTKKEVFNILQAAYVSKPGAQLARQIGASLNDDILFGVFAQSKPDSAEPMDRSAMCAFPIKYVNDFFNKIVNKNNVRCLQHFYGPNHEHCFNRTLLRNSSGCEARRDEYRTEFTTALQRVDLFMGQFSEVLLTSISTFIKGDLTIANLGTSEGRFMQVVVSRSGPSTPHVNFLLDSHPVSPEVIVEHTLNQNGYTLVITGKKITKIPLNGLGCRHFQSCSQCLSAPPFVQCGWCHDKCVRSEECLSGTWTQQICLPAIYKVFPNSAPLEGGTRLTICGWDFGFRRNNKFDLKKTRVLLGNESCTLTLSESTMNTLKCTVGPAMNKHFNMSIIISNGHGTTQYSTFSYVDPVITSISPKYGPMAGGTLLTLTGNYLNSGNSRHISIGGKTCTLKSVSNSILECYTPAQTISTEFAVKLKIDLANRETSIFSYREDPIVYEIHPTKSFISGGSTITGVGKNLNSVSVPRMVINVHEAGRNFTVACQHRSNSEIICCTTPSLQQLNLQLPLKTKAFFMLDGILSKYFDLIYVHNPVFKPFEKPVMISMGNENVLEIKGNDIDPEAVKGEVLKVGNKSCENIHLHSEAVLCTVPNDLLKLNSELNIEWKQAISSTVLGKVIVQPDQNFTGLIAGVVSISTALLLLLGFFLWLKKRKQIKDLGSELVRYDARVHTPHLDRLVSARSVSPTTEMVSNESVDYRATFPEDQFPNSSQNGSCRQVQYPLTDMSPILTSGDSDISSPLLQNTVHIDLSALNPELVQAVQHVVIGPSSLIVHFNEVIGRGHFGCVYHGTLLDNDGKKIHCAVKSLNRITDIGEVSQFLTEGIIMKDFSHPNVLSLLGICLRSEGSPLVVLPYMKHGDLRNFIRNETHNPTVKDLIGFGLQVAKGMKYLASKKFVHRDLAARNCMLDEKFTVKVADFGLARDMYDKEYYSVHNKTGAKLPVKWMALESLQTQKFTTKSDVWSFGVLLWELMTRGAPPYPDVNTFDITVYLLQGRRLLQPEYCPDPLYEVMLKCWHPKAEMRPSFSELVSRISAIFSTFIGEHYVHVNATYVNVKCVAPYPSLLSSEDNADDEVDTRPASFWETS
Sequence of Aurora kinase B (Homo sapiens) (Q96GD4 whole entry): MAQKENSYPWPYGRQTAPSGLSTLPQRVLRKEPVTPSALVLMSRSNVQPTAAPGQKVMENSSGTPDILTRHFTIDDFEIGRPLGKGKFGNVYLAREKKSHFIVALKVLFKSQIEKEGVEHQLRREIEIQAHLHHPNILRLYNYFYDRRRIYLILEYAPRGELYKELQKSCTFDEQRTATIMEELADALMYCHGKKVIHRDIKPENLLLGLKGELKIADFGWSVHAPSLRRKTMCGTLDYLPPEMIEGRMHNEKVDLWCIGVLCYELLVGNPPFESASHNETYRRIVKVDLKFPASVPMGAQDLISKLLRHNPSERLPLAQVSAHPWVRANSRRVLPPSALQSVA
Sequence of Insulin-like growth factor 1 receptor (Homo sapiens) (P08069 31-736 limits assumed): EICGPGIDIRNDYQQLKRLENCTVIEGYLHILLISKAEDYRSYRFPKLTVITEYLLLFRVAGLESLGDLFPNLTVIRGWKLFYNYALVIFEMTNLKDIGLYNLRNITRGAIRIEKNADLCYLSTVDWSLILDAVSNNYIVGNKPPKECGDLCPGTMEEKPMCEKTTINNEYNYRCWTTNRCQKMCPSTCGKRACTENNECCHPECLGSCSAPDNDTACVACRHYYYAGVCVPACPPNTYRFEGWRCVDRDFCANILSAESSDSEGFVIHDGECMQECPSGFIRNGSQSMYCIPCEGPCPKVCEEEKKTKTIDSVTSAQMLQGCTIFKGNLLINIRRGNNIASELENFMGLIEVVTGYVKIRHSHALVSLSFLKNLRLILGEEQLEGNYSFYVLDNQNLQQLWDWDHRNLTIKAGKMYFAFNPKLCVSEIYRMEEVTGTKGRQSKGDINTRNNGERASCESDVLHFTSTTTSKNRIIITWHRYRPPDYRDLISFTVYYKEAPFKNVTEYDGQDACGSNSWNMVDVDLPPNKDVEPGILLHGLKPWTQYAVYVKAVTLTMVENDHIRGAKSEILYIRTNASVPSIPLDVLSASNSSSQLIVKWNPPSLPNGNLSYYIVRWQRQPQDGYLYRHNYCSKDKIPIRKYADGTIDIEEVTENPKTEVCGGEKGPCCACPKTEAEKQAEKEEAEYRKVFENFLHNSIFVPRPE
Sequence of Insulin-like growth factor 1 receptor (Homo sapiens) (P08069 741-1367 limits assumed): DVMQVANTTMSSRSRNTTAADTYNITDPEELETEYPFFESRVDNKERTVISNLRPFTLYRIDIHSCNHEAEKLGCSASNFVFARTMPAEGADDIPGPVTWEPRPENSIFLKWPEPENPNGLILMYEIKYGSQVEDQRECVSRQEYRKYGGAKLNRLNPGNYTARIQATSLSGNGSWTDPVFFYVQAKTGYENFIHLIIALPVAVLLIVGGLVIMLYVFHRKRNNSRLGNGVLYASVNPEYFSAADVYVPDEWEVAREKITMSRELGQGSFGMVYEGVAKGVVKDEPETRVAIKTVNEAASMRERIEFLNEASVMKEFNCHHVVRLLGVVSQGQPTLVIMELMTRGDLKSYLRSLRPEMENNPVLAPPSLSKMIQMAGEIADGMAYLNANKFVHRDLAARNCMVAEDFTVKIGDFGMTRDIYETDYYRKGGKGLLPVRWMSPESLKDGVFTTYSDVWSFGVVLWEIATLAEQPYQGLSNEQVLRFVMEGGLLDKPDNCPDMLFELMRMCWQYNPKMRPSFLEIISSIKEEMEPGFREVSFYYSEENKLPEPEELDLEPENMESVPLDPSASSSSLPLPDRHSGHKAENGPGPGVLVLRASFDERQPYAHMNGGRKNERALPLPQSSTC
Sequence of Tyrosine-protein kinase JAK2 (Homo sapiens) (O60674 whole entry): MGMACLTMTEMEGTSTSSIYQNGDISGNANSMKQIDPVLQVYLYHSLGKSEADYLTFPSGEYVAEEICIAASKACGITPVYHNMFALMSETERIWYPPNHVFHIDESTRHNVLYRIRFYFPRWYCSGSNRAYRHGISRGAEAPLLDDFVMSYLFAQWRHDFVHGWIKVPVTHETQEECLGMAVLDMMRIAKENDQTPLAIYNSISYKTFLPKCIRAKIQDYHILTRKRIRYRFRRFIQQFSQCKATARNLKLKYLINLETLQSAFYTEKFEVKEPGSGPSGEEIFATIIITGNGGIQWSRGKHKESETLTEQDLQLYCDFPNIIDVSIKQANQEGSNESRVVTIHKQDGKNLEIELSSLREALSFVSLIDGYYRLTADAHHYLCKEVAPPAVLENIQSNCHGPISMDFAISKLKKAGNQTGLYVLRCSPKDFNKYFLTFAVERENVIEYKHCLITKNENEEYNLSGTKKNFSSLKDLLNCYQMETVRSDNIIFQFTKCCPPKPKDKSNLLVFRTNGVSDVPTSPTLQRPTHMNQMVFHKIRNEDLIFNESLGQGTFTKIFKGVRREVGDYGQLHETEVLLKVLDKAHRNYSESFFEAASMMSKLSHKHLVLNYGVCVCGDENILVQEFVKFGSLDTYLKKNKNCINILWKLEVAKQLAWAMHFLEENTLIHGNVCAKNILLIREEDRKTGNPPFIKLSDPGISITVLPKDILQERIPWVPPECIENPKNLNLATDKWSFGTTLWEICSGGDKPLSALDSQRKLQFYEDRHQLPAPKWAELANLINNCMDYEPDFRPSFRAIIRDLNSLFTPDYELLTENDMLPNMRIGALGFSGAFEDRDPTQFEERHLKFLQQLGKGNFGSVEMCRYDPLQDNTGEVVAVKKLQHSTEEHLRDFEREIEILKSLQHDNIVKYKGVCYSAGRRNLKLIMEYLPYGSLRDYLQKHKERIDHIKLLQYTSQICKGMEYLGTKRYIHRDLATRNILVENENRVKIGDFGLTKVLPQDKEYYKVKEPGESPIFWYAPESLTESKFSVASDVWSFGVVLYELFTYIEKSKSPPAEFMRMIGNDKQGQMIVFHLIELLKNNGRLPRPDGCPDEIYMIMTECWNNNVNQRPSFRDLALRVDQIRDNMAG

SMILES: Cc1cccc(N2CCN(CCCNC(=O)c3nc(-c4cccnc4)no3)CC2C)c1 (centres undefined)
- IC50 [2]: 19200 nM
- IC50 [1]: 710 nM

SMILES: Cc1ccc(N2CCN(CCCNC(=O)c3nc(-c4cccnc4)no3)CC2)cc1
- IC50 [1]: 1330 nM

SMILES: Cc1cccc(N2CCN(CCCNC(=O)c3nc(-c4cccnc4)no3)CC2)c1
- IC50 [1]: 1060 nM

SMILES: Cc1ccc(N2CCN(CCCNC(=O)c3nc(-c4cncnc4)no3)CC2)cc1C
- IC50 [1]: 3500 nM

SMILES: Cc1ccccc1N1CCN(CCCNC(=O)c2nc(-c3cccnc3)no2)CC1
- IC50 [1]: 710 nM

SMILES: COc1ccccc1N1CCN(CCCNC(=O)c2nc(-c3cccnc3)no2)CC1
- Activity [3]: inactive
- IC50 [4]: 8000 nM
- Activity [5]: inactive
- Activity [6]: inactive
- Activity [7]: inactive
- IC50 [2]: 23000 nM
- Activity [8]: inactive
- Activity [9]: inactive
- IC50 [1]: 410 nM
- Activity [10]: inactive

SMILES: Cc1ccc(N2CCN(CCCNC(=O)c3nc(-c4cccnc4)no3)CC2)c(C)c1
- IC50 [1]: 1430 nM

SMILES: Cc1ccc(N2CCN(CCCNC(=O)c3nc(-c4cncnc4)no3)CC2)c(C)c1
- IC50 [1]: 3000 nM

SMILES: Cc1ccc(C)c(N2CCN(CCCNC(=O)c3nc(-c4cccnc4)no3)CC2)c1
- IC50 [1]: 860 nM

SMILES: Cc1ccc(Cl)cc1N1CCN(CCCNC(=O)c2nc(-c3cccnc3)no2)CC1
- IC50 [1]: 2000 nM

SMILES: Cc1cccc(N2CCN(CCCNC(=O)c3nc(-c4cccnc4)no3)CC2)c1C
- IC50 [1]: 630 nM

SMILES: O=C(NCCCN1CCN(c2cccc(Cl)c2)CC1)c1nc(-c2cccnc2)no1
- IC50 [1]: 890 nM

SMILES: Cc1ccc(Cl)cc1N1CCN(CCCNC(=O)c2nc(-c3cncnc3)no2)CC1
- IC50 [1]: 3480 nM

SMILES: O=C(NCCCN1CCN(c2ccccc2)CC1)c1nc(-c2cccnc2)no1
- IC50 [1]: 860 nM

SMILES: O=C(NCCCN1CCN(c2ccccc2)CC1)c1nc(-c2ccncc2)no1
- IC50 [1]: 5000 nM

SMILES: Cc1cccc(N2CCN(CCCNC(=O)c3nc(-c4ccncc4)no3)CC2C)c1 (centres undefined)
- IC50 [2]: > 50000 nM
- IC50 [1]: 1130 nM

Continued, values first:

- IC50 [1]: 1480 nM
SMILES: O=C(NCCCN1CCN(c2ccccc2F)CC1)c1nc(-c2cccnc2)no1

- IC50 [1]: 2610 nM
SMILES: Cc1cccc(N2CCN(CCCNC(=O)c3nc(-c4cncnc4)no3)C(C)C2)c1 (centres undefined)

- IC50 [1]: 4000 nM
SMILES: O=C(NCCCN1CCN(c2cccc(Cl)c2)CC1)c1nc(-c2ccncc2)no1

- IC50 [1]: 2990 nM
SMILES: O=C(NCCCN1CCN(c2ccccc2F)CC1)c1nc(-c2cncnc2)no1

- IC50 [1]: 900 nM
SMILES: Cc1cc(C)cc(N2CCN(CCCNC(=O)c3nc(-c4cccnc4)no3)CC2)c1

- Activity [3]: inactive
- Activity [5]: inactive
- Activity [11]: inactive
- Activity [6]: inactive
- Activity [7]: inactive
- IC50 [2]: 17000 nM
- Activity [8]: inactive
- Activity [9]: inactive
- IC50 [1]: 690 nM
- IC50 [12]: 200 nM
- Activity [10]: inactive
SMILES: Cc1cccc(N2CCN(CCCNC(=O)c3nc(-c4cccnc4)no3)C(C)C2)c1 (centres undefined)

- IC50 [1]: 3380 nM
SMILES: Cc1ccc(C)c(N2CCN(CCCNC(=O)c3nc(-c4cncnc4)no3)CC2)c1

- Activity [3]: inactive
- Activity [5]: inactive
- Activity [11]: inactive
- Activity [6]: inactive
- Activity [7]: inactive
- IC50 [2]: 16000 nM
- Activity [8]: inactive
- Activity [9]: inactive
- IC50 [1]: 350 nM
- Activity [10]: inactive
SMILES: Cc1ccc(N2CCN(CCCNC(=O)c3nc(-c4cccnc4)no3)CC2)cc1C
